KCNK9 inh: blocks the human KCNK9 two-pore domain potassium channel; Q9NPC2; HEK293 KCNK9, FluxOR thallium flux fluorescence; active compounds read low; B-score at 10 µM; 310,000 compounds, 1.2% hits;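 active = ratio B-score over 3 SD below the library mean, with starting fluorescence within 5 SD of its mean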;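 note: negative B-score means less thallium flux so channel inhibition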
KCNQ1 block: blocks the human KCNQ1 potassium channel; AID 2642; CHO-K1 KCNQ1, FluxOR thallium flux fluorescence; active compounds read high; B-score at 10 µM; 310,000 compounds, 1.3% hits; P51787;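 active = compounds whose thallium flux B-score, printed positive for inhibition, exceeds three library SD while starting fluorescence stays within three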;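 note: channel opened by potassium depolarization with thallium stimulus after 20 min compound exposure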
KCNK3 block: human KCNK3 channel inhibition, primary screen. 340,000 compounds, 0.84% hits. O14649. CHO-KCNK3 thallium flux, FluxOR fluorescence; active compounds read low. B-score at 10 µM;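 active = B-score under library mean minus 4 SD, starting fluorescence ratio at most library mean plus 5 SD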;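 note: more negative B-score means stronger inhibition of thallium flux through KCNK3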
KCNQ1 pot: potentiates or activates the human KCNQ1 potassium channel | B-score at 10 µM | AID 2648 | CHO-K1 KCNQ1, thallium flux FluxOR fluorescence; active compounds read high | P51787 | 310,000 compounds, 0.35% hits;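 active = fluorescence ratio B-score, a plate-corrected score, at least three library SD, with initial intensity B-score within 5 SD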
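Assay system: CHO-K1 cells stably expressing KCNQ1; Medium: assay buffer with matched DMSO; Also added: K+/Tl+ depolarizing stimulus; Dosing: single dose; Timing: dye 90 min, compound 20 min, room temperature; Measured by: kinetic FluxOR thallium fluorescence, 10-s 1-Hz baseline, 110-s post-stimulus read; Read-out: peak-minus-minimum fluorescence over initial fluorescence, negative-control normalized, B-scored.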
hERG rescue: compounds protecting human hERG from proarrhythmic drug block. Q12809. CHO-hERG, FluxOR thallium flux, dofetilide IC70 present. activation (rescue from dofetilide block), less the hit threshold, % at 10 µM. 310,000 compounds, 0.51% hits. AID 1511;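 active = activation above the mean of controls blocked by dofetilide plus 5 SD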;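 note: thallium influx through hERG after potassium depolarization seen as dye fluorescence rise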
Target sequence (Q12809 whole entry, looked up): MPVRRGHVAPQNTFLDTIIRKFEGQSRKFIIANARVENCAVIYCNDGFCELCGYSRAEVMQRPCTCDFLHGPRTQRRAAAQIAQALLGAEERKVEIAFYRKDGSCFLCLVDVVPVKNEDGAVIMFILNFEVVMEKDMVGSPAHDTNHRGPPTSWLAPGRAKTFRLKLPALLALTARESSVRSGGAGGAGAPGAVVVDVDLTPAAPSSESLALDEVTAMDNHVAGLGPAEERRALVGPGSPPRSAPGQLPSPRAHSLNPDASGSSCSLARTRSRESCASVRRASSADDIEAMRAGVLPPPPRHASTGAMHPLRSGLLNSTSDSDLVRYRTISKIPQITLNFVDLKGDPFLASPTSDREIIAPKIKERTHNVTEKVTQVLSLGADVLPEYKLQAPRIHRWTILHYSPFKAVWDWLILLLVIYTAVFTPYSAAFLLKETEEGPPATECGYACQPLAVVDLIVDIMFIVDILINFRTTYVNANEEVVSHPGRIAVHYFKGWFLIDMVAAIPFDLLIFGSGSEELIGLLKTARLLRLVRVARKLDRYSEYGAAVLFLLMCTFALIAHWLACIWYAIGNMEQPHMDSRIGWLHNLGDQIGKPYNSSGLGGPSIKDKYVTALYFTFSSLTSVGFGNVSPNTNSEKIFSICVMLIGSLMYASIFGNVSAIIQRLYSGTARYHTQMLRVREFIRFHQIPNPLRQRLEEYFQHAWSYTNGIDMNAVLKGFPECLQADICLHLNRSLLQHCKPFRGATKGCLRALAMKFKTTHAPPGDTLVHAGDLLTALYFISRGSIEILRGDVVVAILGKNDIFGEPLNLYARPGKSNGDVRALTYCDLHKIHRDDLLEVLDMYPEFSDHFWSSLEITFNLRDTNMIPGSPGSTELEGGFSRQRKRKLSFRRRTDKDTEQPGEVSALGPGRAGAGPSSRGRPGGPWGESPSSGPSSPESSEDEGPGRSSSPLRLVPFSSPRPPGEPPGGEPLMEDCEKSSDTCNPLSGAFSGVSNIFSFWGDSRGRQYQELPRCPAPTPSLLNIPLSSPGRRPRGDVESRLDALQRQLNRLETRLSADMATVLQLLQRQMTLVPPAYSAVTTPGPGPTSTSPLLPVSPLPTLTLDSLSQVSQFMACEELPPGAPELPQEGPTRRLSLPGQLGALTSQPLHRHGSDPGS
KCNK3 inh conf: confirmation of human KCNK3 two-pore domain potassium channel inhibitors. shares compounds with KCNK3 block. CHO-KCNK3 thallium flux, FluxOR fluorescence; 0% buffer, 100% carvedilol maximal block. ratio percent of control, % at 10 µM. 2,400 compounds, 99% hits. AID 651638;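 active = ratio percent of control, averaged over triplicates, above buffer control mean plus 5 SD, cut at about 64% in these data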;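 note: ratio is the fluorescence rise from min to max over baseline after thallium stimulus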
KCNK3 uninduced: KCNK3 inhibitor counter-screen hit in non-induced cells | shares compounds with KCNK3 block | non-induced KCNK3 parental cells, FluxOR thallium flux; active compounds read low | thallium flux ratio (lower = more inhibition) at 10 µM | 2,400 compounds, 40% hits | AID 651747;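 active = thallium flux ratio, averaged over three wells, more than 5 SD below the buffer control mean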;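 note: host cells are CHO cells without KCNK3 induction; ratio is peak minus trough fluorescence over baseline then normalized to buffer controls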
Active calls of the source: *; i = inactive; nt = no result given. Shown are actives, neighbours in structure and some others; about 3.1% of the full set was active somewhere.

SMILES	KCNK9 inh	KCNQ1 block	KCNK3 block	KCNQ1 pot	hERG rescue	KCNK3 inh conf	KCNK3 uninduced
CCCCN(CC)Cc1c(O)ccc2c3c(c(=O)oc12)CCC3	i	i	i	i	-13	nt	nt
CCn1c2ccccc2c2nnc(SCc3ccccc3)nc21	-6.6*	i	-12*	i	-13	106*	i
C=CCOc1ccc(C(=O)c2ccccc2)c(OCC(=O)NC2(C#N)CCCC2)c1	i	i	-8.7*	i	-12	90*	i
O=[N+]([O-])c1ccc(O)c(/C=N/n2c(CO)nc3ccccc32)c1	i	i	i	i	-9	nt	nt
COCCN(Cc1nc2ccccc2c(=O)[nH]1)C(=O)COc1cccc(C(C)=O)c1	nt	nt	i	nt	nt	nt	nt
COC(=O)c1sccc1NC(=O)c1c(Cl)cnn1C	i	i	i	i	-7	nt	nt
COc1ccc(NC(=O)CCNC(=O)Cn2ccc3ccccc3c2=O)cc1OC	i	i	i	i	-4	nt	nt
Cc1nn(-c2cccc(C(F)(F)F)c2)c(=O)c2ccccc12	i	i	-9*	i	-3	114*	0.16*
CCc1ccccc1NC(=O)C1=CC(c2ccc(OC)c(OC)c2)=NS(=O)(=O)N1C	i	i	i	i	-6	nt	nt
COc1ccccc1-c1sc2ccccc2c1-c1ccc2c(c1)OCCO2	nt	nt	i	nt	nt	nt	nt
CCN(CC)C(=O)C(Oc1ccc(S(=O)(=O)N2CCCC2)cc1[N+](=O)[O-])c1ccccc1 (centres undefined)	-7.1*	i	-11*	i	-3	98*	i
C/C(=N\NC(=O)c1nn(C)c(C)c1Br)c1ccc(NC(=O)c2ccc(C)s2)cc1	i	i	-8.8*	i	-6	101*	i
Oc1ccccc1-c1nc(N2CCN(Cc3ccccc3)CC2)c2ccccc2n1	-7.1*	i	-12*	i	-4	100*	i
C(=Cc1c[nH]c2ccccc12)c1nccc2ccccc12	nt	nt	-14*	nt	nt	167*	0.044*
Cc1sc2nc(SCC(=O)c3cccs3)n(Cc3ccco3)c(=O)c2c1C	i	i	-9.4*	i	-6	106*	i
CCN(CC)CC(=O)Nc1ccccc1SCC(=O)Nc1ccsc1C(=O)OC	i	i	-9.9*	i	-11	98*	i
Cc1ccc(C)c(N2N=C(C(=O)OCC(=O)N(C)c3ccccc3)CCC2=O)c1	nt	nt	i	nt	nt	nt	nt
Oc1ccccc1-c1nc(N2CCCC2)c2ccccc2n1	i	i	i	i	-4	nt	nt
CN1C(C(=O)Nc2ccc(C(=O)O)cc2)=C(O)c2ccccc2S1(=O)=O	nt	nt	i	nt	nt	nt	nt
CC1=C(C(=O)Nc2cccc(C(=O)NCc3ccc(F)cc3)c2)SCCO1	i	i	-9*	i	-9	84*	i
O=C(COC(=O)c1ccc([N+](=O)[O-])o1)Nc1ccc2c(c1)OCO2	nt	nt	i	nt	nt	nt	nt
Cc1ccn2c(-c3csc(NCc4ccccc4)n3)c(C)nc2c1	i	i	-8.7*	i	-27	107*	0.14*
COc1ccc(C(=O)COC(=O)c2cnc(C)cn2)c(OC)c1	i	i	i	i	-3	nt	nt
CC1C(=O)C(C)C(c2cc(Br)ccc2O)NC1c1cc(Br)ccc1O (centres undefined)	nt	nt	i	nt	nt	nt	nt
COc1cccc(CNc2nc3ccccc3n2C(C)C)c1O	i	i	i	i	-1	nt	nt
CC1CCC2(CC1)NC(=O)N(NC(=O)C1CCN(C(=O)c3ccc(Cl)cc3)CC1)C2=O (centres undefined)	nt	nt	i	nt	nt	nt	nt
COc1cc(C(=O)N2CCCN(C)CC2)cc(OC)c1C	i	i	i	i	-3	nt	nt

From PubChem BioAssay
